Measurements published in ChEMBL document CHEMBL1132985, “Design and SAR of novel potassium channel openers targeted for urge urinary incontinence. 2. Selective and potent benzylamino cyclobutenediones” (J Med Chem, 2000).

What was measured:
Format in all cases: functional
Rattus norvegicus [1] = species: Rattus norvegicus; assay: In vitro inhibitory concentration that relaxed KCL induced contraction in rat detrusor strip by 50%
Rattus norvegicus [2] = assay: Compound was evaluated in vivo for the effective dose that cause a 50% reduction in frequency of spontaneous bladder contraction in the rat hypertrophied model after oral administration
Procedure, shortened: (§1)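 Female Sprague-Dawley rats (190-210 g) given partial proximal urethral ligation (4-0 silk over 1 mm rod) under isoflurane; bladder catheter, cystometry in metabolic cages after overnight saline perfusion (2 mL/h), saline infusion 20 mL/h. Oral dosing in PEG-200 2 h after first cystometry, repeat ~1 h post-dose; % change in contraction frequency from pre-drug; ED50 from dose-response.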

Rattus norvegicus [3] = assay: The percent change in the frequency of spontaneous bladder contractions after oral administration of a dose of 3 mg/kg in rat hypertrophic bladder model; procedure, shortened: as §1
Rattus norvegicus [4] = assay: The percent change in BP was determined after oral administration of a dose of 10 mg/kg in rat hypertrophied model
Rattus norvegicus [5] = assay: Compound was evaluated in vivo for the effective dose that cause a 20% drop in MAP normotensive rat after oral administration
[6] = Selectivity ratio of MAP ED20/bladder ED50
Procedure, shortened: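 Ratio of oral MAP ED20 in normotensive rats to oral ED50 for 50% fall in spontaneous bladder contraction frequency in rat hypertrophied unstable-bladder model.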

CCC(C)(C)/N=c1\c(O)c(O)\c1=N/Cc1ccc(C#N)cc1Cl
IC50 (Rattus norvegicus [1]): 0.13 µM

Cc1cc(Br)cc(C)c1C/N=c1\c(O)c(O)\c1=N/C(C)(C)C
IC50 (Rattus norvegicus [1]): 0.29 µM

Cc1cc(Cl)cc(Cl)c1C/N=c1\c(O)c(O)\c1=N/C(C)(C)C
IC50 (Rattus norvegicus [1]): 0.22 µM

CC(C)(C)/N=c1\c(O)c(O)\c1=N/Cc1c(Cl)cccc1Cl
IC50 (Rattus norvegicus [1]): 1.1 µM

CCc1cc(C#N)ccc1C/N=c1\c(O)c(O)\c1=N/[C@H](C)C(C)(C)C
IC50 (Rattus norvegicus [1]): 2 µM

CC(/N=c1\c(O)c(O)\c1=N/Cc1ccc(Cl)cc1Cl)C(C)(C)C (stereo not drawn)
IC50 (Rattus norvegicus [1]): 0.34 µM

CC(C)(C)/N=c1\c(O)c(O)\c1=N/Cc1ccc(C#N)cc1Cl
IC50 (Rattus norvegicus [1]): 0.14 µM
ED50 (Rattus norvegicus [2]): 3 mg/kg

CCc1cc(C#N)ccc1C/N=c1\c(O)c(O)\c1=N/C(C)(C)C
IC50 (Rattus norvegicus [1]): 0.24 µM

CCC(C)(C)/N=c1\c(O)c(O)\c1=N/Cc1c(C)cc(Br)cc1C
IC50 (Rattus norvegicus [1]): 1.2 µM

CCC(C)(C)/N=c1\c(O)c(O)\c1=N/Cc1ccc(F)c(F)c1
IC50 (Rattus norvegicus [1]): 1.6 µM

CCC(C)(C)/N=c1\c(O)c(O)\c1=N/Cc1ccc(SC)cc1
IC50 (Rattus norvegicus [1]): 5.6 µM

CC(C)(C)/N=c1\c(O)c(O)\c1=N/Cc1cc(F)ccc1F
IC50 (Rattus norvegicus [1]): 3.9 µM

CCC(C)(C)/N=c1\c(O)c(O)\c1=N/Cc1c(C)cc(C)cc1Cl
IC50 (Rattus norvegicus [1]): 0.2 µM

CCC(C)(C)/N=c1\c(O)c(O)\c1=N/Cc1ccc(F)cc1F
IC50 (Rattus norvegicus [1]): 0.22 µM

CCC(C)(C)/N=c1\c(O)c(O)\c1=N/Cc1ccc(F)cc1Cl
IC50 (Rattus norvegicus [1]): 1.5 µM

Cc1cc(C#N)cc(Cl)c1C/N=c1\c(O)c(O)\c1=N/C(C)C(C)(C)C (stereo not drawn)
IC50 (Rattus norvegicus [1]): 1.9 µM

N#Cc1ccc(CNc2c(NCc3ccc(C#N)cc3)c(=O)c2=O)cc1
IC50 (Rattus norvegicus [1]): > 30 µM

CCC(C)(C)/N=c1\c(O)c(O)\c1=N/Cc1cc(F)cc(F)c1
IC50 (Rattus norvegicus [1]): 0.75 µM

CCc1cc(C/N=c2\c(O)c(O)\c2=N/C(C)(C)C)ccc1C#N
IC50 (Rattus norvegicus [1]): 6.1 µM

CC(C)(C)/N=c1\c(O)c(O)\c1=N/Cc1ccccc1
IC50 (Rattus norvegicus [1]): 3.4 µM

CCCC/N=c1\c(O)c(O)\c1=N/Cc1ccc(C#N)cc1
IC50 (Rattus norvegicus [1]): > 30 µM

CC(/N=c1\c(O)c(O)\c1=N/CCc1ccc(C#N)cc1)C(C)(C)C (stereo not drawn)
IC50 (Rattus norvegicus [1]): > 30 µM

CCC/N=c1\c(O)c(O)\c1=N/Cc1ccc(C#N)cc1
IC50 (Rattus norvegicus [1]): 21.9 µM

CCc1cc(C#N)ccc1C/N=c1\c(O)c(O)\c1=N/C(C)(C)CC
IC50 (Rattus norvegicus [1]): 0.11 µM

CC(C)(C)/N=c1\c(O)c(O)\c1=N/Cc1ccccc1F
IC50 (Rattus norvegicus [1]): 2.1 µM

CC(C)(C)/N=c1\c(O)c(O)\c1=N/Cc1ccc(Cl)cc1
IC50 (Rattus norvegicus [1]): 1.7 µM

CCC(C)(C)/N=c1\c(O)c(O)\c1=N/Cc1c(Cl)cccc1Cl
IC50 (Rattus norvegicus [1]): 0.28 µM

CCC(C)(C)/N=c1\c(O)c(O)\c1=N/Cc1c(C)cccc1Cl
IC50 (Rattus norvegicus [1]): 4.4 µM

CC(C)(C)/N=c1\c(O)c(O)\c1=N/CCc1ccc(C#N)cc1
IC50 (Rattus norvegicus [1]): > 30 µM

CC(C)C/N=c1\c(O)c(O)\c1=N/Cc1ccc(C#N)cc1
IC50 (Rattus norvegicus [1]): 10.2 µM

CCCC(=O)N(Cc1ccc(C#N)cc1)c1c(NC(C)C(C)(C)C)c(=O)c1=O (stereo not drawn)
IC50 (Rattus norvegicus [1]): 12.2 µM
ED50 (Rattus norvegicus [2]): 8 mg/kg

CCC(C)(C)/N=c1\c(O)c(O)\c1=N/Cc1ccc(C)cc1C
IC50 (Rattus norvegicus [1]): 0.53 µM

CCC(C)(C)/N=c1\c(O)c(O)\c1=N/Cc1cc(C)cc(C)c1
IC50 (Rattus norvegicus [1]): > 30 µM

CC(C)(C)/N=c1\c(O)c(O)\c1=N/Cc1c(F)cccc1F
IC50 (Rattus norvegicus [1]): 7.5 µM

N#Cc1ccc(CNc2c(NC3CCCC3)c(=O)c2=O)cc1
IC50 (Rattus norvegicus [1]): 9.4 µM

CCC(C)(C)/N=c1\c(O)c(O)\c1=N/Cc1c(C)cccc1C
IC50 (Rattus norvegicus [1]): 0.83 µM

CC(C)(C)/N=c1\c(O)c(O)\c1=N/Cc1ccncc1
IC50 (Rattus norvegicus [1]): 3 µM

CC(C)(C)/N=c1\c(O)c(O)\c1=N/Cc1ccc(F)cc1Cl
IC50 (Rattus norvegicus [1]): 1.4 µM

CC(C)(C)/N=c1\c(O)c(O)\c1=N/Cc1cccnc1
IC50 (Rattus norvegicus [1]): 2.6 µM

CC(C)(C)/N=c1\c(O)c(O)\c1=N/Cc1ccc(F)cc1
IC50 (Rattus norvegicus [1]): 1.5 µM

CC(C)(C)/N=c1\c(O)c(O)\c1=N/Cc1ccccn1
IC50 (Rattus norvegicus [1]): 11.5 µM

CCC(C)(C)/N=c1\c(O)c(O)\c1=N/Cc1ccc(Cl)cc1Cl
IC50 (Rattus norvegicus [1]): 0.21 µM

C[C@@H](/N=c1\c(O)c(O)\c1=N/Cc1ccc(C#N)cc1)C(C)(C)C
Change (Rattus norvegicus [3]): -69%
IC50 (Rattus norvegicus [1]): 0.27 µM
Change (Rattus norvegicus [4]): 7%

CCc1cc(C#N)ccc1Nc1c(N[C@H](C)C(C)(C)C)c(=O)c1=O
ED50 (Rattus norvegicus [2]): 0.13 mg/kg
ED20 (Rattus norvegicus [5]): 2.3 mg/kg
Ratio [6]: 17.7

CCC(C)(C)Nc1c(NCc2c(C)cc(Cl)cc2Cl)c(=O)c1=O
Change (Rattus norvegicus [3]): -82%
IC50 (Rattus norvegicus [1]): 0.1 µM
ED50 (Rattus norvegicus [2]): 0.6 mg/kg
ED20 (Rattus norvegicus [5]): 100 mg/kg
Change (Rattus norvegicus [4]): -7%
Ratio [6]: 166

CC[C@@H](C)/N=c1\c(O)c(O)\c1=N/Cc1ccc(C#N)cc1
IC50 (Rattus norvegicus [1]): 4 µM

CC[C@H](C)/N=c1\c(O)c(O)\c1=N/Cc1ccc(C#N)cc1
IC50 (Rattus norvegicus [1]): 2.2 µM

Cc1cc(Cl)cc(Cl)c1C/N=c1\c(O)c(O)\c1=N/C(C)C(C)(C)C (stereo not drawn)
IC50 (Rattus norvegicus [1]): 9.8 µM

N#Cc1ccc(CNc2c(N)c(=O)c2=O)cc1
IC50 (Rattus norvegicus [1]): > 30 µM

CC(C)(CO)/N=c1\c(O)c(O)\c1=N/Cc1ccc(C#N)cc1
IC50 (Rattus norvegicus [1]): 21.3 µM

CC(/N=c1\c(O)c(O)\c1=N/Cc1ccc(C#N)cc1Cl)C(C)(C)C (stereo not drawn)
IC50 (Rattus norvegicus [1]): 0.18 µM

CCC(C)(C)/N=c1\c(O)c(O)\c1=N/Cc1ccc(C#N)cc1
IC50 (Rattus norvegicus [1]): 1.1 µM

CC(C)(C)/N=c1\c(O)c(O)\c1=N/Cc1ccc(Cl)cc1Cl
IC50 (Rattus norvegicus [1]): 1.3 µM

CCC(C)(C)/N=c1\c(O)c(O)\c1=N/Cc1c(C)cc(C#N)cc1Cl
IC50 (Rattus norvegicus [1]): 0.16 µM

CC(C)(C)/N=c1\c(O)c(O)\c1=N/Cc1ccc(C#N)cc1
Change (Rattus norvegicus [3]): -52%
IC50 (Rattus norvegicus [1]): 0.27 µM
ED50 (Rattus norvegicus [2]): 3 mg/kg

CCC(C)(C)/N=c1\c(O)c(O)\c1=N/Cc1ccc(C)c(C)c1
IC50 (Rattus norvegicus [1]): > 30 µM

CCC(CC)/N=c1\c(O)c(O)\c1=N/Cc1ccc(C#N)cc1
IC50 (Rattus norvegicus [1]): 1.3 µM

CCC(C)(C)/N=c1\c(O)c(O)\c1=N/Cc1ccc(F)cc1
IC50 (Rattus norvegicus [1]): 0.36 µM

CCC(C)(C)/N=c1\c(O)c(O)\c1=N/Cc1ccc(F)c(Cl)c1
IC50 (Rattus norvegicus [1]): 0.87 µM

CC(C)(C)/N=c1\c(O)c(O)\c1=N/Cc1ccc(F)cc1F
IC50 (Rattus norvegicus [1]): 2.1 µM

CC(/N=c1\c(O)c(O)\c1=N/[C@H](C)C(C)(C)C)c1ccc(C#N)cc1 (stereo partly drawn)
IC50 (Rattus norvegicus [1]): 6.5 µM

CC(/N=c1/c(NC(=O)c2ccc(C#N)cc2)c(O)c1=O)C(C)(C)C (stereo not drawn)
IC50 (Rattus norvegicus [1]): 11.5 µM

CN(C)c1c(NCc2ccc(C#N)cc2)c(=O)c1=O
IC50 (Rattus norvegicus [1]): > 30 µM

CC(C)(C)/N=c1\c(O)c(O)\c1=N/Cc1ccc(C#N)c(Cl)c1
IC50 (Rattus norvegicus [1]): 1.1 µM

CCc1cc(Br)ccc1C/N=c1\c(O)c(O)\c1=N/C(C)(C)C
IC50 (Rattus norvegicus [1]): 0.27 µM

N#Cc1ccc(CNc2c(NCC(F)(F)C(F)(F)F)c(=O)c2=O)cc1
IC50 (Rattus norvegicus [1]): 14.4 µM

CN(c1c(NCc2ccc(C#N)cc2)c(=O)c1=O)C(C)(C)C
IC50 (Rattus norvegicus [1]): 18.3 µM

CCCC(=O)N(Cc1c(C)cc(Cl)cc1Cl)c1c(NC(C)(C)CC)c(=O)c1=O
ED50 (Rattus norvegicus [2]): 3.9 mg/kg

COc1ccc(C/N=c2\c(O)c(O)\c2=N/C(C)(C)C)cc1
IC50 (Rattus norvegicus [1]): 4.8 µM

CCC(C)(C)/N=c1\c(O)c(O)\c1=N/Cc1c(C)cc(C)cc1C
IC50 (Rattus norvegicus [1]): 0.31 µM

CC(C)/N=c1\c(O)c(O)\c1=N/Cc1ccc(C#N)cc1
IC50 (Rattus norvegicus [1]): 14 µM

CCC(C)(C)/N=c1\c(O)c(O)\c1=N/Cc1ccc(C#N)c(Cl)c1
IC50 (Rattus norvegicus [1]): 0.26 µM

C/N=c1\c(O)c(O)\c1=N/Cc1ccc(C#N)cc1
IC50 (Rattus norvegicus [1]): > 30 µM

CC(C)(C)/N=c1\c(O)c(O)\c1=N/Cc1cccc(F)c1
IC50 (Rattus norvegicus [1]): 2.4 µM

Cc1ccc(C/N=c2\c(O)c(O)\c2=N/C(C)(C)C)c(C)c1
IC50 (Rattus norvegicus [1]): 0.63 µM

CC1(C)Oc2ccc(OC(F)(F)F)cc2[C@@H](N2Cc3ccccc3C2=O)[C@@H]1O [CELIKALIM]
ED50 (Rattus norvegicus [2]): 0.3 mg/kg
ED20 (Rattus norvegicus [5]): 0.2 mg/kg
Ratio [6]: 0.7

C[C@](O)(C(=O)Nc1ccc(C(=O)c2ccccc2)cc1)C(F)(F)F [ZD-6169]
ED50 (Rattus norvegicus [2]): 2.4 mg/kg
Ratio [6]: 2.9
